Reference: ChEMBL document CHEMBL1142636 (2000)

Assays:
[1] = test system: SK-MEL-5; experiment: Growth inhibition of human SK-MEL-5 cells; assay type: functional
In short: (§1)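 Tested at the NCI in its human disease-oriented in vitro screen of 60 tumour cell lines, following the Monks et al. methods. Activity is expressed as GI50, given as log molar values.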

[2] = test system: HCT-15; experiment: Growth inhibition of human HCT15 cells; assay type: functional
[3] = test system: DLD-1; experiment: Growth inhibition of human DLD1 cells; assay type: functional
[4] = test system: KM-20L2; experiment: Growth inhibition of human KM20L2 cells; assay type: functional
[5] = test system: HOP-18; experiment: Growth inhibition of human HOP18 cells; assay type: functional
[6] = test system: SF-539; experiment: Growth inhibition of human SF539 cells; assay type: functional; in short: as §1
[7] = Growth inhibition of human […] cells; assay type: functional
[8] = Growth inhibition of human OVACR8 cells; assay type: functional
[9] = Growth inhibition of human LXFL529 cells; assay type: functional; conditions: LXFL 529
[10] = Growth inhibition of human HL60(TB) cells; assay type: functional, HL-60(TB); conditions: HL-60
[11] = test system: SF-268; experiment: Growth inhibition of human SF268 cells; assay type: functional; in short: as §1
[12] = test system: HOP-62; experiment: Growth inhibition of human HOP62 cells; assay type: functional
[13] = test system: UACC-62; experiment: Growth inhibition of human UACC62 cells; assay type: functional; in short: as §1
[14] = test system: SNB-75; experiment: Growth inhibition of human SNB75 cells; assay type: functional; in short: as §1
[15] = test system: 786-0; experiment: Growth inhibition of human 786-0 cells; assay type: functional
[16] = test system: DMS-273; experiment: Growth inhibition of human DMS273 cells; assay type: functional
[17] = test system: SK-MEL-28; experiment: Growth inhibition of human SK-MEL-28 cells; assay type: functional; in short: as §1
[18] = Growth inhibition of human OVACR4 cells; assay type: functional
[19] = test system: SK-MEL-2; experiment: Growth inhibition of human SK-MEL-2 cells; assay type: functional; in short: as §1
[20] = Growth inhibition of human OVACR5 cells; assay type: functional
[21] = test system: KM12; experiment: Growth inhibition of human KM12 cells; assay type: functional
[22] = test system: HOP-92; experiment: Growth inhibition of human HOP92 cells; assay type: functional
[23] = Growth inhibition of human RPMI8266 cells; assay type: functional
[24] = test system: RXF 393; experiment: Growth inhibition of human […] cells; assay type: functional
[25] = test system: A549; experiment: Growth inhibition of human A549 cells; assay type: functional
[26] = test system: LOX IMVI; experiment: Growth inhibition of human LOX IMVI cells; assay type: functional
[27] = test system: SN12C; experiment: Growth inhibition of human SN12C cells; assay type: functional; in short: as §1
[28] = test system: SNB-19; experiment: Growth inhibition of human SNB19 cells; assay type: functional; in short: as §1
[29] = test system: M19-MEL; experiment: Growth inhibition of human M19-MEL cells; assay type: functional
[30] = test system: M14; experiment: Growth inhibition of human M14 cells; assay type: functional
[31] = test system: COLO 205; experiment: Growth inhibition of human COLO205 cells; assay type: functional
[32] = test system: HCC 2998; experiment: Growth inhibition of human HCC2998 cells; assay type: functional
[33] = test system: NCI-H460; experiment: Growth inhibition of human NCI-H460 cells; assay type: functional
[34] = test system: IGROV-1; experiment: Growth inhibition of human IGROV1 cells; assay type: functional
[35] = test system: CCRF-CEM; experiment: Growth inhibition of human CCRF-CEM cells; assay type: functional
[36] = test system: HCT-116; experiment: Growth inhibition of human HCT116 cells; assay type: functional
[37] = test system: ACHN; experiment: Growth inhibition of human ACHN cells; assay type: functional
[38] = test system: NCI-H226; experiment: Growth inhibition of human NCI-H226 cells; assay type: functional
[39] = test system: XF498; experiment: Growth inhibition of human XF498 cells; assay type: functional; in short: as §1
[40] = test system: NCI-H322M; experiment: Growth inhibition of human NCI-H322M cells; assay type: functional
[41] = test system: SW-620; experiment: Growth inhibition of human SW620 cells; assay type: functional; in short: as §1
[42] = test system: HT-29; experiment: Growth inhibition of human HT29 cells; assay type: functional
[43] = test system: TK-10; experiment: Growth inhibition of human TK10 cells; assay type: functional; in short: as §1
[44] = Growth inhibition of human DMS144 cells; assay type: functional
[45] = test system: K562; experiment: Growth inhibition of human K562 cells; assay type: functional
[46] = test system: NCI-H522; experiment: Growth inhibition of human NCI-H522 cells; assay type: functional
[47] = test system: U-251; experiment: Growth inhibition of human U251 cells; assay type: functional; in short: as §1
[48] = test system: SK-OV-3; experiment: Growth inhibition of human SK-OV-3 cells; assay type: functional; in short: as §1
[49] = test system: Malme-3M; experiment: Growth inhibition of human MALME-3M cells; assay type: functional
[50] = test system: SR; experiment: Growth inhibition of human SR cells; assay type: functional; in short: as §1
[51] = test system: UO-31; experiment: Growth inhibition of human UO31 cells; assay type: functional; in short: as §1

In the case of `COc1cc(C)cc2c1[nH]c1ccccc12` [MURRAYAFOLINE A], the GI50 [1] is reported as 9.12 µM, the GI50 [2] is reported as 7.41 µM and the GI50 [3] is reported as 10.5 µM. The GI50 [4] was 7.59 µM, the GI50 [5] was 0.288 µM and the GI50 [6] was 6.03 µM. The GI50 [7] was 8.91 µM, the GI50 [8] was 7.41 µM and the GI50 [9] was 18.2 µM. It also gave a GI50 [10] of 6.92 µM, a GI50 [11] of 14.5 µM and a GI50 [12] of 6.31 µM. It also gave a GI50 [13] of 15.1 µM, a GI50 [14] of 25.1 µM and a GI50 [15] of 9.33 µM. It also gave a GI50 [16] of 7.76 µM, a GI50 [17] of 16.2 µM and a GI50 [18] of 25.1 µM. The GI50 [19] was 7.41 µM, the GI50 [20] was 24.5 µM and the GI50 [21] was 8.13 µM. The GI50 [22] was 23.4 µM, the GI50 [23] was 8.71 µM and the GI50 [24] was 9.33 µM. It also gave a GI50 [25] of 1.15 µM, a GI50 [26] of 12.6 µM and a GI50 [27] of 14.1 µM. For the same molecule, the GI50 [28] was 25.1 µM, the GI50 [29] was 18.2 µM and the GI50 [30] was 7.24 µM. The GI50 [31] was 12.3 µM, the GI50 [32] was 14.8 µM and the GI50 [33] was 7.76 µM. The GI50 [34] was 14.8 µM, the GI50 [35] was 15.5 µM and the GI50 [36] was 11.5 µM. For the same molecule, the GI50 [37] was 23.4 µM, the GI50 [38] was 8.51 µM and the GI50 [39] was 22.4 µM. The GI50 [40] was 12.9 µM, the GI50 [41] was 8.32 µM and the GI50 [42] was 7.76 µM. For the same molecule, the GI50 [43] was 25.1 µM, the GI50 [44] was 9.55 µM and the GI50 [45] was 25.1 µM. For the same molecule, the GI50 [46] was 4.27 µM, the GI50 [47] was 10.5 µM and the GI50 [48] was 20.9 µM. For the same molecule, the GI50 [49] was 8.13 µM, the GI50 [50] was 10.2 µM and the GI50 [51] was 15.1 µM.
